Reference: ChEMBL document CHEMBL1177882, “Novel bisstyryl derivatives of bakuchiol: targeting oral cavity pathogens” (2010)
In brackets after ≈: the same amount, converted by molar mass.

Columns and labels:
Streptococcus mutans [1] = test: Antibacterial activity against Streptococcus mutans ATCC 25175 after 48 hrs by broth microdilution method; type: functional; conditions: ATCC 25175, 48 h
Streptococcus sanguinis [2] = test: Antibacterial activity against Streptococcus sanguinis ATCC 10556 after 48 hrs by broth microdilution method; type: functional; conditions: ATCC 10556, 48 h
Actinomyces viscosus [3] = test: Antibacterial activity against Actinomyces viscosus ATCC 15987 after 24 hrs by broth microdilution method; conditions: ATCC 15987, 24 h
Actinomyces viscosus [4] = test: Antibacterial activity against Actinomyces viscosus ATCC 15987 after 48 hrs by broth microdilution method; type: functional; conditions: ATCC 15987, 48 h
Porphyromonas gingivalis = test: Antibacterial activity against Porphyromonas gingivalis ATCC 33277 after 48 hrs by broth microdilution method; type: functional; conditions: ATCC 33277, 48 h
Procedure, shortened: (§1)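 Broth microdilution MIC for obligate anaerobes, run in their growth media (Wilkins–Chalgren for F. nucleatum and P. intermedia; supplemented Todd Hewitt broth for P. gingivalis). Inoculum suspended in Brucella broth, final 5 × 10^6 cfu/ml. Twofold dilutions, final 0.12–128 µg/ml. Incubated anaerobically (90% N2/5% H2/5% CO2) at 37 °C for 48 h; MIC is the lowest concentration without turbidity.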

Streptococcus sanguinis [5] = test: Antibacterial activity against Streptococcus sanguinis ATCC 10556 after 24 hrs by broth microdilution method; conditions: ATCC 10556, 24 h
Prevotella intermedia = test: Antibacterial activity against Prevotella intermedia ATCC 25611 after 48 hrs by broth microdilution method; type: functional; conditions: ATCC 25611, 48 h; procedure, shortened: as §1
Streptococcus mutans [6] = test: Antibacterial activity against Streptococcus mutans ATCC 25175 after 24 hrs by broth microdilution method; conditions: ATCC 25175, 24 h
Fusobacterium nucleatum = test: Antibacterial activity against Fusobacterium nucleatum ATCC 10953 after 48 hrs by broth microdilution method; type: functional; conditions: ATCC 10953, 48 h; procedure, shortened: as §1
Streptococcus mutans [7] = test: Antibacterial activity against Streptococcus mutans ATCC 25175 assessed as inhibition of biofilm formation after 18 hrs; type: functional
Procedure, shortened: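 Single-species S. mutans biofilm grown in flat-bottom polystyrene wells, BHI with 2% sucrose, 6 × 10^7 cfu/ml final, compound twofold 0.12–128 µg/ml, 18 h at 37 °C in 5% CO2. Wells rinsed with PBS pH 7.2, methanol-fixed, stained with 0.1% crystal violet, eluted in 95% ethanol, A595 read. % inhibition relative to untreated control; MBIC50 is the lowest concentration giving ≥50% inhibition.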

| SMILES | MBC (Streptococcus mutans [1]) [mg/L] | MBC (Streptococcus sanguinis [2]) [mg/L] | MIC (Actinomyces viscosus [3]) [mg/L] | MBC (Actinomyces viscosus [4]) [mg/L] | MBC (Porphyromonas gingivalis) [mg/L] | MIC (Porphyromonas gingivalis) [mg/L] | MIC (Streptococcus sanguinis [5]) [mg/L] | MBC (Prevotella intermedia) [mg/L] | MIC (Prevotella intermedia) [mg/L] | MIC (Streptococcus mutans [6]) [mg/L] | MBC (Fusobacterium nucleatum) [mg/L] | MIC (Fusobacterium nucleatum) [mg/L] | MBIC50 (Streptococcus mutans [7]) [µg/mL] |
| --- | --- | --- | --- | --- | --- | --- | --- | --- | --- | --- | --- | --- | --- |
| C=C[C@@](C)(/C=C/c1ccc(OC(C)=O)cc1)CCC=C(C)C [ACETYLBAKUCHIOL] | > 128 | 16 (≈ 53.6 µM) | 32 (≈ 107 µM) | 64 (≈ 214 µM) | 8 (≈ 26.8 µM) | 8 (≈ 26.8 µM) | 16 (≈ 53.6 µM) | 64 (≈ 214 µM) | 64 (≈ 214 µM) | 128 (≈ 429 µM) | > 128 | > 128 |  |
| COc1ccc(/C=C/[C@@](C)(/C=C/c2ccc(O)cc2)CCC=C(C)C)cc1CO | 4 (≈ 10.2 µM) | 8 (≈ 20.4 µM) | 4 (≈ 10.2 µM) | 8 (≈ 20.4 µM) | 4 (≈ 10.2 µM) | 2 (≈ 5.1 µM) | 4 (≈ 10.2 µM) | 4 (≈ 10.2 µM) | 2 (≈ 5.1 µM) | 4 (≈ 10.2 µM) | > 128 | > 128 | 8 |
| C=C[C@@](C)(/C=C/c1ccc(O)cc1)CCC1OC1(C)C (some centres not stated) | > 128 | > 128 | 64 (≈ 235 µM) | 128 (≈ 470 µM) | 64 (≈ 235 µM) | 32 (≈ 117 µM) | 128 (≈ 470 µM) | 128 (≈ 470 µM) | 64 (≈ 235 µM) | 128 (≈ 470 µM) | > 128 | > 128 |  |
| CC[C@](C)(CCCC(C)C)CCc1ccc(O)cc1 | 4 (≈ 15.2 µM) | 2 (≈ 7.62 µM) | 2 (≈ 7.62 µM) | 4 (≈ 15.2 µM) | 2 (≈ 7.62 µM) | 1 (≈ 3.81 µM) | 1 (≈ 3.81 µM) | 4 (≈ 15.2 µM) | 2 (≈ 7.62 µM) | 2 (≈ 7.62 µM) | > 128 | > 128 | 4 |
| Oc1cc(Cl)ccc1Oc1ccc(Cl)cc1Cl [TRICLOSAN] | 8 (≈ 27.6 µM) | 4 (≈ 13.8 µM) | 4 (≈ 13.8 µM) | 8 (≈ 27.6 µM) | 2 (≈ 6.91 µM) | 2 (≈ 6.91 µM) | 4 (≈ 13.8 µM) | 1 (≈ 3.45 µM) | 1 (≈ 3.45 µM) | 4 (≈ 13.8 µM) | 2 (≈ 6.91 µM) | 2 (≈ 6.91 µM) |  |
| C=C[C@@](C)(/C=C/c1ccc(O)cc1)CC/C=C(/C)C=O | 128 (≈ 473 µM) | 64 (≈ 237 µM) | 32 (≈ 118 µM) | 64 (≈ 237 µM) | 16 (≈ 59.2 µM) | 16 (≈ 59.2 µM) | 32 (≈ 118 µM) | 64 (≈ 237 µM) | 32 (≈ 118 µM) | 64 (≈ 237 µM) | 64 (≈ 237 µM) | 32 (≈ 118 µM) |  |
| C=C[C@@](C)(/C=C/c1ccc(O)c(N)c1)CCC=C(C)C | 32 (≈ 118 µM) | 32 (≈ 118 µM) | 16 (≈ 59 µM) | 32 (≈ 118 µM) | 4 (≈ 14.7 µM) | 2 (≈ 7.37 µM) | 16 (≈ 59 µM) | 32 (≈ 118 µM) | 16 (≈ 59 µM) | 16 (≈ 59 µM) | 64 (≈ 236 µM) | 32 (≈ 118 µM) |  |
| C=C[C@@](C)(/C=C/c1ccc(O)c([N+](=O)[O-])c1)CCC=C(C)C | 128 (≈ 425 µM) | > 128 | 128 (≈ 425 µM) | > 128 | 32 (≈ 106 µM) | 32 (≈ 106 µM) | 128 (≈ 425 µM) | 128 (≈ 425 µM) | 64 (≈ 212 µM) | 64 (≈ 212 µM) | > 128 | > 128 |  |
| CC(C)=CCC[C@@](C)(/C=C/c1ccc(N)cc1)/C=C/c1ccc(O)cc1 | 4 (≈ 11.5 µM) | 4 (≈ 11.5 µM) | 2 (≈ 5.76 µM) | 2 (≈ 5.76 µM) | 2 (≈ 5.76 µM) | 1 (≈ 2.88 µM) | 2 (≈ 5.76 µM) | 4 (≈ 11.5 µM) | 2 (≈ 5.76 µM) | 2 (≈ 5.76 µM) | > 128 | > 128 |  |
| COc1ccc(/C=C/[C@@](C)(/C=C/c2ccc(O)cc2)CCC=C(C)C)cc1C=O | 16 (≈ 41 µM) | 32 (≈ 81.9 µM) | 16 (≈ 41 µM) | 32 (≈ 81.9 µM) | 2 (≈ 5.12 µM) | 2 (≈ 5.12 µM) | 16 (≈ 41 µM) | 32 (≈ 81.9 µM) | 16 (≈ 41 µM) | 16 (≈ 41 µM) | > 128 | > 128 |  |
| COc1ccccc1/C=C/[C@@](C)(/C=C/c1ccc(O)cc1)CCC=C(C)C | 8 (≈ 22.1 µM) | 4 (≈ 11 µM) | 2 (≈ 5.52 µM) | 4 (≈ 11 µM) | 2 (≈ 5.52 µM) | 1 (≈ 2.76 µM) | 2 (≈ 5.52 µM) | 4 (≈ 11 µM) | 2 (≈ 5.52 µM) | 4 (≈ 11 µM) | 32 (≈ 88.3 µM) | 16 (≈ 44.1 µM) | 8 |
| CCCOc1ccc(/C=C/[C@@](C)(/C=C/c2ccc(O)cc2)CCC=C(C)C)cc1Cl | 8 (≈ 18.8 µM) | 32 (≈ 75.3 µM) | 32 (≈ 75.3 µM) | 64 (≈ 151 µM) | 4 (≈ 9.41 µM) | 4 (≈ 9.41 µM) | 16 (≈ 37.6 µM) | 32 (≈ 75.3 µM) | 16 (≈ 37.6 µM) | 32 (≈ 75.3 µM) | 128 (≈ 301 µM) | 64 (≈ 151 µM) |  |
